Test results reported in the array DNA melting data of Ke et al. (doi:10.1101/2024.01.08.574731).

What was measured:
[1] = folding enthalpy; higher = less favourable; fluorescence melt of hairpins on a sequencing array, two-state fit; details: sodium 0.088 M
In short: (§1)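 Bootstrapped two-state fits yielded melting temperature and folding enthalpy for library hairpins. Cy3 fluorescence, with annealed Cy3 and quencher oligos, was imaged on a sequenced MiSeq flow cell in 50 mM Na-HEPES pH 8.0, 25 mM NaCl in 2.5 °C steps up to 60 °C, and normalised to pre-quench Cy3 and to control constructs. Four replicates were combined by inverse variance, and fitted temperatures were raised by 9.35 °C to match UV melts.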

[2] = melting temperature; fluorescence melt of hairpins on a sequencing array, two-state fit, raised by 9.35 °C to match UV melts; details: sodium 0.088 M
In short: as §1

Row | Sequence | folding enthalpy [1] [kcal/mol] | Tm [2] [°C]
1 | GATCCGACAACGGATC ((((((....)))))) | -35 | 57
2 | GATCCGACACCGGATC ((((((....)))))) | -37.4 | 55.4
3 | GATCCGACAGCGGATC ((((((....)))))) | -34.2 | 54
4 | GATCCGACGAAAGTCATC (((..(((....)))))) | -9.01 | 25.9
5 | GATCCGACGGCGGATC ((((((....)))))) | -48 | 57.8
6 | GATCCGAGACGGATC ((((((...)))))) | -39.9 | 55.8
7 | GATCCGAGCTCGGATC ((((((....)))))) | -37.3 | 63
8 | GATCCGAGGTCGGATC ((((((....)))))) | -38.8 | 58.3
9 | GATCCGAGTCGGATC ((((((...)))))) | -35 | 59.5
10 | GATCCGAGTTCGGATC ((((((....)))))) | -47.4 | 58.5
11 | GATCCGATACCGGATC ((((((....)))))) | -29.9 | 57
12 | GATCCGATAGCGGATC ((((((....)))))) | -38.9 | 54.3
13 | GATCCGATCCCGGATC ((((((....)))))) | -38.9 | 55.6
14 | GATCCGATCGCGGATC ((((((....)))))) | -37.9 | 56
15 | GATCCGATGCGGATC ((((((...)))))) | -31 | 57.7
16 | GATCCGATGTCGGATC ((((((....)))))) | -37.6 | 61.6
17 | GATCCGATTACGGATC ((((((....)))))) | -34.2 | 58.4
18 | GATCCGCACTCGGATC ((((((....)))))) | -41 | 56.5
19 | GATCCGCAGTCGGATC ((((((....)))))) | -35 | 55.9
20 | GATCCGCCAACGGATC ((((((....)))))) | -36 | 57.7
21 | GATCCGCCGCGGATC ((((((...)))))) | -40.5 | 56.5
22 | GATCCGCCTACGGATC ((((((....)))))) | -37.9 | 59.6
23 | GATCCGCGAAAGCGATC (((.(((....)))))) | -14 | 44.6
24 | GATCCGCTAACGGATC ((((((....)))))) | -37.2 | 58.8

Row | Sequence | folding enthalpy [1] [kcal/mol] | Tm [2] [°C]
25 | GATCCGCTGACGGATC ((((((....)))))) | -38 | 60.7
26 | GATCCGCTGCCGGATC ((((((....)))))) | -36.4 | 57
27 | GATCCGCTTCGGATC ((((((...)))))) | -39 | 58.6
28 | GATCCGGAATCGGATC ((((((....)))))) | -45.2 | 62
29 | GATCCGGACACGGATC ((((((....)))))) | -43.2 | 66
30 | GATCCGGACCGGATC ((((((...)))))) | -34.6 | 57.3
31 | GATCCGGAGCGGATC ((((((...)))))) | -33.3 | 56.1
32 | GATCCGGCTTCGGATC ((((((....)))))) | -39.8 | 59.5
33 | GATCCGGGAAACTGGATC (((((.(....).))))) | -41.7 | 52.1
34 | GATCCGGGACCGGATC ((((((....)))))) | -44.4 | 65.4
35 | GATCCGGGGACGGATC ((((((....)))))) | -41.6 | 61.9
36 | GATCCGGTAGCGGATC ((((((....)))))) | -31.3 | 64.2
37 | GATCCGGTTCCGGATC ((((((....)))))) | -43 | 62.7
38 | GATCCGGTTCGGATC ((((((...)))))) | -31.5 | 63.6
39 | GATCCGGTTGCGGATC ((((((....)))))) | -40.3 | 59.6
40 | GATCCGTAGACGGATC ((((((....)))))) | -42.9 | 58.2
41 | GATCCGTCACGGATC ((((((...)))))) | -34.7 | 60.6
42 | GATCCGTCCACGGATC ((((((....)))))) | -43 | 64.1
43 | GATCCGTCGACGGATC ((((((....)))))) | -48.8 | 61.9
44 | GATCCGTCGCGGATC ((((((...)))))) | -35.8 | 59
45 | GATCCGTGAACGGATC ((((((....)))))) | -33.1 | 60.5
46 | GATCCGTGATCGGATC ((((((....)))))) | -32.1 | 58.6
47 | GATCCGTTAGCGGATC ((((((....)))))) | -39.9 | 60.8
48 | GATCCGTTCCGGATC ((((((...)))))) | -46 | 59.2

Row | Sequence | folding enthalpy [1] [kcal/mol] | Tm [2] [°C]
49 | GATCCTAAGGAGGATC ((((((....)))))) | -25.2 | 49.3
50 | GATCCTAATGAGGATC ((((((....)))))) | -34.1 | 50.5
51 | GATCCTACAAAGGATC ((((((....)))))) | -36.3 | 49.5
52 | GATCCTACCAGGATC ((((((...)))))) | -39.6 | 54.9
53 | GATCCTACGAAGGATC ((((((....)))))) | -35.9 | 50.3
54 | GATCCTACGCAGGATC ((((((....)))))) | -35 | 51.1
55 | GATCCTACGGAGGATC ((((((....)))))) | -35 | 50.9
56 | GATCCTACTCAGGATC ((((((....)))))) | -32.3 | 52
57 | GATCCTAGATAGGATC ((((((....)))))) | -36.1 | 50.8
58 | GATCCTATACAGGATC ((((((....)))))) | -38.1 | 52.4
59 | GATCCTATATAGGATC ((((((....)))))) | -46.7 | 52.3
60 | GATCCTATGAAGGATC ((((((....)))))) | -34 | 51
61 | GATCCTATGGAGGATC ((((((....)))))) | -35.2 | 50.6
62 | GATCCTATTCAGGATC ((((((....)))))) | -44 | 52.6
63 | GATCCTATTTAGGATC ((((((....)))))) | -40.6 | 54.4
64 | GATCCTCAAAGGATC ((((((...)))))) | -32.1 | 50.6
65 | GATCCTCAACAGGATC ((((((....)))))) | -37.2 | 48.7
66 | GATCCTCACAGGATC ((((((...)))))) | -27.2 | 54
67 | GATCCTCAGCAGGATC ((((((....)))))) | -33.2 | 48.8
68 | GATCCTCATCAGGATC ((((((....)))))) | -37 | 49.7
69 | GATCCTCCATAGGATC ((((((....)))))) | -33.5 | 51.1
70 | GATCCTCCTAGGATC ((((((...)))))) | -39.2 | 54
71 | GATCCTCCTTAGGATC ((((((....)))))) | -36.8 | 50.9
72 | GATCCTCGAAAGGATC ((((((....)))))) | -37.2 | 50.4

Row | Sequence | folding enthalpy [1] [kcal/mol] | Tm [2] [°C]
73 | GATCCTCGAGAGGATC ((((((....)))))) | -42.7 | 56.8
74 | GATCCTCGCGAGGATC ((((((....)))))) | -43.4 | 60.4
75 | GATCCTCGGTAGGATC ((((((....)))))) | -26.9 | 50.9
76 | GATCCTCGTAAGGATC ((((((....)))))) | -35.3 | 54.5
77 | GATCCTCGTGAGGATC ((((((....)))))) | -36.6 | 61.5
78 | GATCCTCTATAGGATC ((((((....)))))) | -40.8 | 51.9
79 | GATCCTCTGTAGGATC ((((((....)))))) | -36.2 | 51.8
80 | GATCCTCTTTAGGATC ((((((....)))))) | -46.6 | 52
81 | GATCCTGAGTAGGATC ((((((....)))))) | -37.9 | 50.9
82 | GATCCTGATTAGGATC ((((((....)))))) | -40.4 | 51.3
83 | GATCCTGCTAGGATC ((((((...)))))) | -34 | 54.8
84 | GATCCTGGAAACAGGATC (((((((....))))))) | -44.4 | 61.7
85 | GATCCTGGAAACAGGGTC ((.((((....)))).)) | -32.9 | 50.8
86 | GATCCTGGCCAGGATC ((((((....)))))) | -47.6 | 61.3
87 | GATCCTGGCTAGGATC ((((((....)))))) | -38.3 | 57.5
88 | GATCCTGGTAAGGATC ((((((....)))))) | -41.8 | 65.8
89 | GATCCTGGTTAGGATC ((((((....)))))) | -38 | 51.9
90 | GATCCTTAACAGGATC ((((((....)))))) | -36.3 | 49
91 | GATCCTTACGAGGATC ((((((....)))))) | -39.9 | 53.2
92 | GATCCTTACTAGGATC ((((((....)))))) | -36.5 | 52.4
93 | GATCCTTAGCAGGATC ((((((....)))))) | -38 | 48.8
94 | GATCCTTCCGAGGATC ((((((....)))))) | -43.5 | 53.1
95 | GATCCTTGAAGGATC ((((((...)))))) | -38.8 | 51.2
96 | GATCCTTGACAGGATC ((((((....)))))) | -28.2 | 49.7
